# Active and inactive are the calls of the source. The rule behind the calls is not given here.
# Experiments:
# [1] = tested on: Candida albicans; assay: Antifungal activity against Candida albicans SC5314 planktonic monomicrobial biofilms assessed as […] viability after 24 hrs in presence 50% bovine serum by CFU assay; format: functional, organism-based
# How it was run: (§1)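 C. albicans SC5314 at 10⁶ CFU/ml, alone or with S. aureus (10⁷ CFU/ml) for the mixed biofilm, was seeded in 50% bovine serum in tissue-culture-treated 96-well plates, 37°C, 24 h. Biofilms were PBS-washed thrice and exposed to serial antifungal concentrations diluted in 50% BS from DMSO stocks for 24 h. CFU were counted on ampicillin/erythromycin SDA after sonication. Duplicates, two experiments averaged.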
# [2] = tested on: Candida albicans; assay: Antifungal activity against Candida albicans SC5314 monomicrobial biofilms assessed as fungal viability after 24 hrs by CFU assay in presence of 50% bovine serum; format: functional, organism-based
# How it was run: (§2)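 Biofilms were formed in 96-well tissue culture-treated plates in 50% BS with C. albicans (10⁶ CFU/ml) and/or S. aureus (10⁷ CFU/ml) for 24 h at 37°C. They were washed three times in PBS. Vancomycin, Amp B or both were added from DMSO stocks diluted in 50% BS, and biofilms were incubated a further 24 h. Cells were sonicated, tenfold-diluted and counted as CFU on selective agar. Duplicates; averages of two experiments.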
# [3] = tested on: Candida albicans; assay: Antifungal activity against Candida albicans SC5314 planktonic polymicrobial biofilms grown in presence of Staphylococcus aureus ATCC 29523 assessed as […] viability after 24 hrs in presence 50% bovine serum by CFU assay; format: functional, organism-based; how it was run: as §1
# [4] = tested on: Staphylococcus aureus; assay: Antibacterial activity against 10^7 CFU/ml Staphylococcus aureus ATCC 29523 monomicrobial biofilms assessed as log reduction in bacterial viability at 800 ug/mL after 24 hrs in presence of amphotericin B by CFU assay in presence of 50% bovine serum; format: functional; how it was run: as §2
# [5] = tested on: Staphylococcus aureus; assay: Antibacterial activity against 10^7 CFU/ml Staphylococcus aureus ATCC 29523 polymicrobial biofilms grown in presence of 10^6 CFU/mL Candida albicans SC5314 assessed as bacterial viability at 800 ug/mL after 24 hrs by Transwell assay; format: functional, organism-based
# How it was run: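 S. aureus (10⁷ CFU/ml) went in the bottom well and C. albicans (10⁶ CFU/ml) on a 0.4-μm PET Transwell insert, 24 h at 37°C. After PBS washing, vancomycin 800 μg/ml (diluted in 50% BS) went to the bottom well and Amp B to the insert, for 24 h at 37°C. CFU were counted in both compartments, with no-insert controls. Duplicates; averages of two experiments.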
# [6] = tested on: Staphylococcus aureus; assay: Antibacterial activity against 10^7 CFU/ml Staphylococcus aureus ATCC 29523 polymicrobial biofilms grown in presence of Candida albicans biofilm matrix assessed as reduction in bacterial viability at 1.582 to 1600 ug/mL after 24 hrs in presence 50% bovine serum by CFU assay; format: functional, organism-based
# How it was run: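 Matrix came from 24-h C. albicans biofilms in 50% BS. It was scraped, sonicated, centrifuged three times at 12,000 × g and treated with Amp B 20 μg/ml. S. aureus (10⁷ CFU/ml) plus matrix in 50% BS was grown in 96-well plates for 24 h at 37°C, washed, then exposed to vancomycin for 24 h. Washed cells were counted as CFU. Duplicates; two independent experiments.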
# [7] = tested on: Staphylococcus aureus; assay: Antibacterial activity against Staphylococcus aureus ATCC 29523 […] polymicrobial biofilms grown in presence of Candida albicans SC5314 assessed as bacterial viability after 24 hrs in presence 50% bovine serum by CFU assay; format: functional, organism-based
# [8] = tested on: Candida albicans; assay: Antifungal activity against Candida albicans SC5314 polymicrobial biofilms grown in presence of sStaphylococcus aureus ATCC 29523 assessed as fungal viability after 24 hrs by CFU assay in presence of 50% bovine serum; format: functional, organism-based; how it was run: as §2
# [9] = tested on: Staphylococcus aureus; assay: Antibacterial activity against 10^7 CFU/ml Staphylococcus aureus ATCC 29523 monomicrobial biofilms assessed as bacterial viability after 24 hrs by CFU assay in presence of 50% heat inactivated bovine serum; format: functional, organism-based
# [10] = tested on: Staphylococcus aureus; assay: Antibacterial activity against 10^7 CFU/ml Staphylococcus aureus ATCC 29523 monomicrobial biofilms assessed as bacterial viability after 24 hrs by CFU assay in presence of 50% bovine serum; format: functional, organism-based; how it was run: as §2
# [11] = tested on: Staphylococcus aureus; assay: Antibacterial activity against 10^7 CFU/ml Staphylococcus aureus ATCC 29523 polymicrobial biofilms grown in presence of Candida albicans SC5314 assessed as log reduction in bacterial viability at 800 ug/mL after 24 hrs in presence of amphotericin B by CFU assay in presence of 50% bovine serum; format: functional; how it was run: as §2
# [12] = tested on: Staphylococcus aureus; assay: Antibacterial activity against 10^7 CFU/ml Staphylococcus aureus ATCC 29523 polymicrobial biofilms grown in presence of Candida albicans SC5314 assessed as bacterial viability after 24 hrs in presence of amphotericin B by CFU assay in presence of 50% bovine serum; format: functional, organism-based; how it was run: as §2
# [13] = tested on: Staphylococcus aureus; assay: Antibacterial activity against 10^7 CFU/ml Staphylococcus aureus ATCC 29523 polymicrobial biofilms grown in presence of Candida albicans SC5314 assessed as bacterial viability at 1600 ug/mL after 24 hrs in presence 50% bovine serum by CFU assay; format: functional, organism-based; how it was run: as §2
SMILES,growth inhibition (GI) [1],growth inhibition (GI) [2],growth inhibition (GI) [3],FC [4],growth inhibition (GI) [5],growth inhibition (GI) [6],growth inhibition (GI) [7],growth inhibition (GI) [8],growth inhibition (GI) [9],growth inhibition (GI) [10],FC [11],growth inhibition (GI) [12],growth inhibition (GI) [13]
C[C@@H]1[C@H](O)[C@@H](C)/C=C/C=C/C=C/C=C/C=C/C=C/C=C/[C@H](O[C@@H]2O[C@H](C)[C@@H](O)[C@H](N)[C@@H]2O)C[C@@H]2O[C@](O)(C[C@@H](O)C[C@@H](O)[C@H](O)CC[C@@H](O)C[C@@H](O)CC(=O)O[C@H]1C)C[C@H](O)[C@H]2C(=O)O,Active,inactive,Active,,,,,,,,,,
CN[C@H](CC(C)C)C(=O)N[C@H]1C(=O)N[C@@H](CC(N)=O)C(=O)N[C@H]2C(=O)N[C@H]3C(=O)N[C@H](C(=O)N[C@H](C(=O)O)c4cc(O)cc(O)c4-c4cc3ccc4O)[C@H](O)c3ccc(c(Cl)c3)Oc3cc2cc(c3O[C@@H]2O[C@H](CO)[C@@H](O)[C@H](O)[C@H]2O[C@H]2C[C@](C)(N)[C@H](O)[C@H](C)O2)Oc2ccc(cc2Cl)[C@H]1O [VANCOMYCIN],,inactive,,2,Active,inactive,Active,inactive,inactive,Dose-dependent effect,2,Active,inactive

# From ChEMBL document CHEMBL1687742, “Candida albicans and Staphylococcus aureus form polymicrobial biofilms: effects on antimicrobial resistance” (2009)
